Source: paper PMC9166452 (International Journal of Nanomedicine, 2022)
Entries after “also recorded” stand apart in the source; their conditions may differ. Counter-ions that a name gives are not always drawn.

What was measured:
[1] = oral, cited from earlier work
[2] = mice, oral administration; cited from earlier work
In vivo toxicity [3] = assay: In vivo toxicity; set-up: species or system BALB/c nude mice; conditions: 0.25 mg/kg oral
Outline: (§1)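 Female BALB/c nude mice (4 weeks old) received MDA-MB-231 cells (1×10^6/mouse) subcutaneously in the right thigh. At 50–100 mm3 they were randomised to PBS, free or micelle-loaded test compound, given 0.25 mg/kg by oral gavage every two days on days 0–14. Tumor size and body weight were taken every two days to day 17, then organs and tumors went to pathology/TUNEL. TIR was derived from mean tumor size, dosed vs control.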

[4] = In vitro release in simulated gastrointestinal fluids; format: physicochemical
[5] = test system: orthotopic TNBC (MDA-MB-231 cells); assay: Oral treatment combined with surgery on orthotopic TNBC in nude mice; format: in vivo, BALB/c nude mice; conditions: after tumor resection surgery
Outline: (§2)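 MDA-MB-231 cells (1×10^6/mouse) were injected into the second right mammary gland of nude mice. Caliper volume was V = (a×b2)/2. At 80–100 mm3, tumors were resected under isoflurane, leaving 5–10% residual. Twenty mice were split into four arms (surgery plus PBS, blank TPGS micelles, free or micelle-loaded test compound), dosed orally at equal volume every two days on days 0–14. Tumor size and body weight were followed every two days to day 17. Organs, including jejunum and lungs, and tumors were then taken for histology.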

P-glycoprotein (P-gp) = assay: Bidirectional transport across Caco-2 cell monolayers; format: in vitro ADME; conditions: human, Caco-2, with verapamil 100 µM
Outline: (§3)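 Monolayers of Caco-2 cells were grown on 0.4-μm polycarbonate Transwell inserts (2×10^5 cells/well) and used only after passing a TEER check. Free or TPGS-micelle test compound (2 μg/mL) was added apically or basolaterally and incubated 4 h at 37°C. Receiver fluid was assayed by HPLC. Verapamil was co-incubated 4 h. AP→BL transport was also run at 4°C. Papp = (dQ/dt)/(A·C0); ER = Papp(BL→AP)/Papp(AP→BL).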

[6] = as above; format: in vitro ADME; conditions: human, Caco-2
Outline: as §3

Caco-2 cell monolayers = assay: as above; format: in vitro ADME; conditions: AP→BL, 4°C
Outline: as §3

[7] = test system: subcutaneous xenografts of MDA-MB-231 cells; assay: Oral treatment of subcutaneous TNBC xenografts in nude mice; format: in vivo, BALB/c nude mice
Outline: as §1

In vivo toxicity [8] = assay: In vivo toxicity; set-up: species or system BALB/c nude mice; conditions: after tumor resection surgery, oral
Outline: as §2

[9] = patients with advanced solid tumors

SMILES: O=C(CC1NCCCC1O)Cn1cnc2cc(Br)c(Cl)cc2c1=O (stereo not shown) [HF, Halofuginone hydrobromide]
- "acute" maximum tolerated dose (MTD) [1, 9]: 3.5 mg/day
- dose-limiting toxicities (DLT) [1, 9]: nausea, vomiting, and fatigue
- dose recommended for chronic administration in Phase II clinical studies [1]: 0.5 mg/day
- detection in plasma and red blood cells [2]: not detected in plasma and red blood cells
- persistence in kidneys, liver and lungs [2]: up to 48 hours
- histology of jejunum / bleeding (H&E) (In vivo toxicity [3]): jejunum hemorrhage
- body weight change (In vivo toxicity [3]; every two days on days 0–14): caused the loss of body weight
- cumulative release percentage (CRP) of HF ([4]; simulated gastric fluids, from 0 to 8 hours): 53.25%
- cumulative release percentage (CRP) of HF ([4]; simulated gastric fluids, from 8 to 12 hours): 19.6%
- cumulative release percentage (CRP) of HF ([4]; simulated gastric fluids, within 24 hours): 80.03%
- cumulative release percentage (CRP) of HF ([4]; simulated intestinal fluids, from 0 to 8 hours): 54.39%
- cumulative release percentage (CRP) of HF ([4]; simulated intestinal fluids, from 8 to 12 hours): 18.17%
- cumulative release percentage (CRP) of HF ([4]; simulated intestinal fluids, within 24 hours): 82.61%
- expression of Bcl-2, Bax and Caspase-3 in tumor (immunohistochemistry) [5]: regulated by HF and HTPM treatment
- lung metastasis (H&E, visual inspection) [5]: normal histological features without any tumors
- tumor growth vs PBS- and FTPM-treated groups [5]: significant delay in tumor growth
- tumor necrosis (H&E staining) [5]: larger necrotic area than those from the PBS- and FTPM-treated groups
- tumor inhibition rate (TIR) ([5]; every two days on days 0–14): 43.57% ± 1.15
- Papp A→B at 4 h, 2 μg/mL (P-glycoprotein (P-gp)): 6.25 ± 0.75 ×10⁻⁶ cm/s
- Papp B→A at 4 h, 2 μg/mL (P-glycoprotein (P-gp)): 5.9 ± 0.1 ×10⁻⁶ cm/s
- efflux ratio at 4 h, 2 μg/mL (P-glycoprotein (P-gp)): 0.94
- Papp A→B at 4 h, 2 μg/mL [6]: 4.73 ± 0.28 ×10⁻⁶ cm/s
- Papp B→A at 4 h, 2 μg/mL [6]: 8.72 ± 0.16 ×10⁻⁶ cm/s
- efflux ratio at 4 h, 2 μg/mL [6]: 1.84
- Papp at 4°C compared with 37°C (Caco-2 cell monolayers): lower than those at 37 °C
- tumor inhibition rate (TIR) ([7]; 0.25 mg/kg HF, oral gavage, every two days on days 0–14): 47.55% ± 1.32
- tumor size vs untreated mice ([7]; 0.25 mg/kg oral, 12 days after oral administration): significant reduction in tumor size
- tumor necrosis (H&E staining) ([7]; 0.25 mg/kg oral, tumor sections): larger necrotic area than those from the PBS group
- expression of Bcl-2, Bax and Caspase-3 in tumor (immunohistochemistry) ([7]; 0.25 mg/kg oral, tumor tissues): markedly upregulated the expression of Bax and Caspase-3, and downregulated the expression of Bcl-2
- body weight change (In vivo toxicity [8]): caused the loss of body weight; also recorded: significant loss of body weight
- histology of jejunum (H&E) (In vivo toxicity [8]): jejunum bleeding; also recorded: jejunum congestion was found
